ARNT TACC3 PPI – disruptors of human ARNT/TACC3 interaction; AlphaScreen His-ARNT PAS-B/GST-TACC3 binding, luminescence; TACC3 fragment carries E629A point mutation; inhibition, % at 9.99 µM; hit rate 0.66% among 390,000;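 active = mean inhibition of replicates at least 50% and at least half of replicates each reaching 50%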;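 note: 0% = complete ARNT plus TACC3 wells and 100% = ARNT alone without TACC3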
CAL PDZ FP-1 – blocks peptide binding to human CAL PDZ domain; Q9HD26; purified CAL PDZ, TMR-peptide fluorescence polarization, 1 h; inhibition, % at 20 µM; hit rate 0.02% among 330,000; AID 504414;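 active = highest replicate inhibition of at least 40%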;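 note: plate controls were DMSO neutral control wells for no effect and unlabeled competitor peptide control wells for full effect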
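material = purified tagged CAL PDZ domain construct (CerCALP) | buffer or medium = sodium phosphate/NaCl buffer pH 7.4 with TCEP, IgG, Thesit | reagent = TMR-labelled reporter peptide T*-PRC34 bound in PDZ groove | incubation = 1 h room-temperature incubation prior to read | measured by = fluorescence polarization (mP) | evaluation = percent inhibition from loss of millipolarization | control set = unlabelled peptide and DMSO controls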
SR-BI DiI-HDL act – activators of SR-BI mediated HDL lipid uptake | AID 504775 | hit rate 0.096% among 320,000 | CHO ldlA[mSR-BI] cells, DiI-HDL uptake fluorescence, 3 h; 100 = double the neutral-control signal | activation, % at 12.5 µM;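 active = mean replicate activation of at least 60% and every replicate at or above 60%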;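 note: 0% = median plate neutral-control signal and 100% = twice that signal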
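material = CHO ldlA[mSR-BI] cells | medium = Ham's F12 with 0.5% BSA, HEPES 25 mM, pH 7.4 | reagent = fluorescent DiI-HDL, 10 µg/mL final | compound dosing = single-point compound dose | incubation = 3 h, 37 °C | measured by = bottom-read fluorescence, 550/595 nm | measure = HDL uptake via cellular fluorescence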
miR122 inh – blocks miR-122 activity in Huh7 sensor cells. Huh7 miR-122 Renilla luciferase sensor, 48 h; neutral wells = 0, positive control = 100. activation (reporter increase), % at 12.5 µM. hit rate 0.3% among 340,000. AID 602342;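 active = mean replicate activation score at least 90 and every replicate individually at or above 90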;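 note: higher luciferase means less miR-122 activity so hits act as miR-122 inhibitors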
CAL PDZ FP-2 – CAL PDZ (human) peptide binding inhibition; purified CAL PDZ, TMR-peptide fluorescence polarization, 1 h; inhibition, % at 24.9 µM; hit rate 0.92% among 300,000; AID 602252;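 active = mean inhibition of at least 30% with at least half of replicates also reaching 30%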;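 note: 0% = DMSO neutral control and 100% = excess unlabeled competitor peptide PRC23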
SR-BI HDL uptake – mouse SR-BI HDL lipid transfer inhibition. Q61009. ldlA[mSR-BI] CHO cells, DiI-HDL uptake fluorescence, 3 h. inhibition, % at 12.5 µM. hit rate 0.96% among 320,000. AID 488896;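 active = mean replicate inhibition of at least 70% and a set share of replicates each scoring 70 or more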;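 note: 0% = median of neutral control wells and 100% = median of positive control wells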
Target sequence (Q61009 whole entry, looked up): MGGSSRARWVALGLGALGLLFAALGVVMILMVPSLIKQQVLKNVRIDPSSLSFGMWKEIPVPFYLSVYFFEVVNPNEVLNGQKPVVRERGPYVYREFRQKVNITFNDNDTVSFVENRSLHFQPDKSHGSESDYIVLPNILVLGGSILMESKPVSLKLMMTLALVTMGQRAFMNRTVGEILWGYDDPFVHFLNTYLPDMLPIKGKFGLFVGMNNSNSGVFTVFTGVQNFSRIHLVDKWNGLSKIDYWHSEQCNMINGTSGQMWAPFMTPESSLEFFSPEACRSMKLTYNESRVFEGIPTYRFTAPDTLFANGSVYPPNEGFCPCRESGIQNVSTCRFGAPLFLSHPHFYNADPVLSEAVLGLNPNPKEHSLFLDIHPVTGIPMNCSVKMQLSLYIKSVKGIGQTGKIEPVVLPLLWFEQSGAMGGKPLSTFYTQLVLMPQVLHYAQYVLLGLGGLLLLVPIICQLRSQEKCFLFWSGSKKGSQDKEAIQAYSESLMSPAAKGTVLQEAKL
Starred values were filed as active, the others as inactive; ? = inconclusive; . = no result shown; [ ] = remark or other dose. Most compounds without a hit are left out; they make up all but 2.1% or so of the library.

SMILES	ARNT TACC3 PPI	CAL PDZ FP-1	SR-BI DiI-HDL act	miR122 inh	CAL PDZ FP-2	SR-BI HDL uptake
CN(C)C(=O)c1c(NC(=O)c2ccco2)sc2c1CCCCC2	-1.2	.	-31.0	-1.9	2.7	31.0
CC(=O)c1cccc(CN2CCN(CCc3ccccc3)C(CCO)C2)c1 (stereo not drawn)	-9.9	-0.5	2.4	.	63.4*	-2.4
CCOc1ccccc1C(=O)N[C@H](C(=O)OCc1csc(CC(=O)Nc2ccc(C)cc2)n1)C(C)C	-7.7	-0.6	-41.7	-0.9	-2.8	41.8
COc1ccc(NC(=O)c2cc(-c3ccc(C)o3)nc3ccccc23)cc1OC	8.2	.	-83.0	-2.8	1.8	83.0*
COc1ccc(NC(=O)Nc2ccc3c(c2)[C@@H]2C[C@H](CC(=O)NCc4ccccn4)O[C@H](CO)[C@@H]2O3)cc1	3.8	.	.	-1.9[16.7 µM]	.	.
O=C1C=C(NCCc2cc(Br)c(O)c(Br)c2)C(=O)c2ncccc21	64.3*	1.6	-21.1	.	-9.3	21.1
COc1ccc(CNC(=O)c2cc(-c3ccncc3)nc3c(C)cc(C)cc23)cc1OC	4.7	0.4	-71.5	.	-2.8	71.5*
Cc1c(N=Cc2c(O)n(C3CCCCC3)c(=O)[nH]c2=O)c(=O)n(-c2ccccc2)n1C	-0.6	-0.9	13.3	0.8	-2.7	-13.3
O=C(C1=C[C@@H](c2ccc(Br)cc2)C[C@@H](OCc2ccc(CO)cc2)O1)N1CCCC1	2.5	.	.	.	.	.
Fc1ccccc1Cn1cc(C(=S)N2CCOCC2)c2ccccc21	0.1	-0.3	-5.5	247.3*	0.8	5.5
Cc1ccc(N2CCN(S(=O)(=O)c3ccc(-n4cnnn4)cc3)CC2)c(C)c1	-1.1	-0.1	-1.2	-3.3	78.7*	1.2
Cc1ccc(C(=O)Nc2nnc(NC(=S)Nc3ccccc3)s2)cc1	6.2	-1.3	-70.2	2.8	-0.6	?
C[C@H](CO)N1C[C@H](C)[C@H](CN(C)C(=O)c2ccncc2)OCCCC[C@H](C)Oc2ccc(NS(=O)(=O)c3ccc(F)cc3)cc2C1=O	-5.6	.	.	0.6[16.7 µM]	.	.
COc1ccc(C(C[N+](=O)[O-])c2c(-c3ccccc3)cc3ccccn23)cc1 (stereo not drawn)	-7.9	-1.3	-20.4	6.1	84.7*	20.4
C[C@@H]1CCCCO[C@@H](CN(C)Cc2ccc3c(c2)OCO3)[C@H](C)CN([C@@H](C)CO)C(=O)c2cc(NC(=O)NC3CCCCC3)ccc2O1	-0.6	.	.	1.2[16.7 µM]	.	.
COc1ccc(Cl)cc1C(=O)Nc1ccc(NC(=O)c2ccco2)cc1	11.5	.	-82.2	-3.7	-2.4	82.2*
C[C@@H]1CCCCO[C@H](CN(C)S(=O)(=O)c2ccc(Cl)cc2)[C@@H](C)CN([C@@H](C)CO)C(=O)c2cc(NC(=O)Nc3cccc4ccccc34)ccc2O1	-5.8	.	.	0.6[16.7 µM]	.	.
COc1ccccc1NC(=S)NC1CCCCC1	-4.3	0.2	-0.5	9.2	-2.9	0.5
O=C(NCC[C@@H]1CC[C@H](NC(=O)C2CC2)[C@H](CO)O1)c1ccc(F)cc1	6.1	.	.	.	.	.
O=C(CN(Cc1ccccc1)S(=O)(=O)c1ccccc1)N/N=C/c1ccc([N+](=O)[O-])cc1	5.0	-2.4	-41.6	3.0	-1.2	41.6
N#C/C(=C\C1=C(N2CCOCC2)C(=C\c2ccc(Cl)cc2)/CC1)C(=O)Nc1ccccc1F	3.6	-0.4	-36.8	.	-3.8	36.8
CCOC(=O)N1CCC(NC(=O)c2ccc3c(c2)N(C)C(=O)/C(=C/c2cccc(OC)c2)S3)CC1	-1.6	-0.5	-74.9	-3.9	3.1	74.9*
Cc1ccc(C(=O)Nc2cccc(-c3ccc(N4CCOCC4)nn3)c2)cc1[N+](=O)[O-]	-2.9	-1.5	-73.3	1.7	-0.7	73.3*
C[C@H](CO)N1C[C@H](C)[C@@H](CN(C)C(=O)Nc2ccc(F)cc2)Oc2ccc(NC(=O)CCN3CCOCC3)cc2C1=O	0.0	.	.	1.4[16.7 µM]	.	.
O=C(CC1CC1)Nc1ccc2c(c1)[C@H]1C[C@H](CC(=O)N3CCOCC3)O[C@H](CO)[C@H]1O2	-5.8	.	.	0.8[16.7 µM]	.	.
SMILES	ARNT TACC3 PPI	CAL PDZ FP-1	SR-BI DiI-HDL act	miR122 inh	CAL PDZ FP-2	SR-BI HDL uptake
Cc1c(NC(=O)c2cc(-c3ccc(O)cc3)on2)c(=O)n(-c2ccccc2)n1C	-6.8	-1.3	23.1	-10.2	34.9*	-23.1
C=CCOc1ccc(/C(O)=C2/C(=O)C(=O)N(CCCN3CCOCC3)C2c2ccc(OC)cc2)cc1 (stereo not drawn)	2.7	.	-8.8	7.3	39.9*	8.8
O=C(c1ccc(Br)cc1)c1cc([N+](=O)[O-])ccc1N1CCCCC1	-13.1	-0.2	-87.8	185.3*	-4.2	87.8*
COc1ccc(NC(=O)c2cc(-c3ccncc3)nc3ccc(Br)cc23)cc1OC	4.0	-4.2	-83.2	.	1.7	83.2*
O=C(Cn1nc(-c2ccccc2)ccc1=O)Nc1ccc(N2CCN(C(=O)c3ccccc3)CC2)cc1	8.1	-0.5	-11.2	.	-3.6	11.2
Cc1ccc(/C(N)=N/OC(=O)N2c3ccccc3Sc3ccccc32)cc1	-1.7	-2.6	-24.5	-10.1	80.8*	24.5
COc1ccc(S(=O)(=O)Nc2ccc3c(c2)CC(=O)N([C@H](C)CO)C[C@H](C)[C@H](CN(C)Cc2ccc(C(=O)Nc4ccccc4N)cc2)O3)cc1	.	.	.	211.9*[16.7 µM]	.	.
COCCNC(=O)/C(C#N)=C/c1c(N2CCN(c3ccccc3)CC2)nc2ccccn2c1=O	3.5	1.7	6.5	.	57.2*	-6.5
COc1ccc(S(=O)(=O)N[C@@H]2CC[C@@H](CC(=O)N3CCN(c4ccccc4)CC3)O[C@H]2CO)cc1	0.0	.	.	.	.	.
O=[N+]([O-])c1cccc(NC(=S)Nc2nc(-c3ccccc3Cl)cs2)c1	4.1	-2.3	-84.4	.	5.4	84.4*
N#CC1C(=O)NC(=O)CC12CCCCC2 (stereo not drawn)	-2.8	-3.1	17.0	-2.6	80.1*	-17.0
COC(=O)CNc1nc(-c2ccncc2)nc2ccccc12	.	-3.5	-20.2	1.5	-0.5	20.2
CCCC#Cc1ccc2c(c1)O[C@H](CN(C)C(=O)c1ccccn1)[C@@H](C)CN([C@H](C)CO)S2(=O)=O	-6.2	.	.	128.0*[16.7 µM]	.	.
COc1ccc(CCNC(=O)CCn2c(=O)[nH]c3cc(OC)c(OC)cc3c2=O)cc1OC	-9.3	-0.9	18.6	-0.4	40.2*	-18.6
COc1ccc(/C=N/NC(=O)c2cccnc2)cc1	2.9	-0.9	2.3	.	-2.2	-2.3
O=C(N/N=C/c1ccc(O)c(O)c1O)/C(=C/c1ccc([N+](=O)[O-])cc1)NC(=O)c1ccccc1	64.3*	-13.3	-97.8	-18.4	-4.4	97.8*
CC(=O)Nc1ccc(NC(=O)c2cc(=O)c3cc(C)c(C)cc3o2)cc1	-15.9	-0.7	-71.9	-0.5	-2.5	71.9*
Cc1ccc(N2C(=O)[C@@H]3[C@H](C2=O)C2c4ccccc4C=CN2[C@@H]3C(=O)c2ccco2)c(C)c1 (stereo partly drawn)	45.1*	0.5	-6.9	0.1	-6.7	6.9
CO[C@H]1CN(C)C(=O)c2cc(NC(=O)NC(C)C)ccc2OC[C@H](C)N(C(=O)CC2CC2)C[C@H]1C	6.0	.	.	24.5[16.7 µM]	.	.

Assay outcomes: PubChem BioAssay, Broad Institute
